Data taken from ChEMBL document CHEMBL3817826, “H2S-Donating Doxorubicins May Overcome Cardiotoxicity and Multidrug Resistance” (J Med Chem, 2016).
Calls of active or inactive are those of the source. No cut-off for these calls is given here.

Tests used:
[1] = biological target: DNA topoisomerase 2-alpha (Homo sapiens) (UniProt P11388); test: Inhibition of human topoisomerase 2-mediated DNA cleavage at 5 uM using supercoiled pHOT1 plasmid as substrate by agarose gel electrophoresis
[2] = Stability of compound in pre-heated IMDM at 200 uM at 37 degC by RP-HPLC analysis; format: physicochemical
How it was run: (§1)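 10 mM DMSO stock diluted into medium pre-warmed to 37 °C, giving 200 μM final, then incubated at 37 °C. Aliquots diluted 1:1 with acetonitrile/0.1% HCOOH, filtered and run on RP-HPLC, quantified against 1–200 μM standards. t1/2 from one-phase exponential decay fit, at least triplicate.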

[3] = Induction of H2S release from compound in IMDM at 100 uM incubated for 1 to 24 hrs using DNS-Az by fluorimetric assay-based HPLC analysis; format: physicochemical
How it was run: (§2)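 Compound at 200 μM initial (half concentration for two low-solubility compounds) in medium or human serum at 37 °C with dansyl azide. Sampled at 1, 4 and 24 h, diluted with CH3CN, spun and filtered. Isocratic RP-HPLC with fluorescence ex 340/em 535 nm. Dansyl amide peak quantified against NaHS calibration as H2S index. At least triplicate.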

[4] = Half life of compound in pre-heated DMEM at 200 uM at 37 degC by RP-HPLC analysis; format: physicochemical; how it was run: as §1
[5] = Half life of compound assessed as human serum esterase-mediated degradation at 100 uM by RP-HPLC analysis; format: ADME
How it was run: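 10 mM DMSO stock added to human serum pre-warmed to 37 °C, giving 100 μM final. Samples taken over time and deproteinized with equal volume acetonitrile/0.1% HCOOH, then spun 2150 g 10 min and filtered. Analysed by RP-HPLC against 1–200 μM calibration. t1/2 from one-phase exponential decay fit, at least triplicate.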

[6] = Induction of H2S release from compound in DMEM at 100 uM incubated for 1 to 24 hrs using DNS-Az by fluorimetric assay-based HPLC analysis; format: physicochemical; how it was run: as §2
Serum = test: Induction of H2S release from compound in human serum at 100 uM incubated for 1 to 24 hrs using DNS-Az by fluorimetric assay-based HPLC analysis; format: functional; how it was run: as §2
H9c2 [7] = test: Drug uptake in rat H9c2 cells at 5 uM incubated for 24 hrs by fluorimetrical analysis; format: ADME, cell-based; details: h9c2, 24 h
How it was run: (§3)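 Intracellular drug measured after 24 h exposure to 5 μM. Cell lysates read fluorimetrically at ex 475/em 553 nm with cell-free blank subtracted. Converted by calibration curve to nmol drug/mg cell protein. Duplicate, n = 3, mean ± SD.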

H9c2 [8] = test: Cytotoxicity in rat H9c2 cells at 5 uM incubated for 24 hrs by LDH release-based spectrofluorimetrical analysis relative to control; format: cell-based; details: h9c2, 24 h
How it was run: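 Cells exposed 24 h to 5 μM drug in DMEM with 10% FBS at 37 °C, 5% CO2. Medium spun 12,000 × g 5 min. Cells sonicated in 82.3 mM triethanolamine phosphate-HCl pH 7.6. LDH in medium and lysate followed 6 min at 340 nm. Extracellular LDH reported as % of total dish activity, duplicate, n = 3, mean ± SD.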

U2OS [9] = test: Drug uptake in human U2OS cells at 5 uM incubated for 24 hrs by fluorimetrical analysis; format: ADME, cell-based; how it was run: as §3
[10] = Drug uptake in human U2OS/DX30 cells at 5 uM incubated for 24 hrs by fluorimetrical analysis; format: ADME, cell-based; how it was run: as §3
[11] = Drug uptake in human U2OS/DX100 cells at 5 uM incubated for 24 hrs by fluorimetrical analysis; format: ADME, cell-based; how it was run: as §3
[12] = Drug uptake in human U2OS/DX580 cells at 5 uM incubated for 24 hrs by fluorimetrical analysis; format: ADME, cell-based; how it was run: as §3
H9c2 [13] = test: Cytotoxicity in rat H9c2 cells assessed as intracellular ROS accumulation at 5 uM incubated for 24 hrs by DCFDA-AM probe-based fluorimetrical analysis relative to control; format: cell-based; details: h9c2, 24 h
How it was run: (§4)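 After 24 h at 5 μM, 1×10^6 cells in 0.5 mL PBS were loaded with 5 μM DCFDA-AM for 30 min at 37 °C, spun and resuspended. Fluorescence read at ex 492/em 517 nm, expressed as nmol ROS/mg cell protein. Duplicate, n = 3, mean ± SD.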

H9c2 [14] = test: Cytotoxicity in rat H9c2 cells assessed as intracellular ROS accumulation at 5 uM incubated for 24 hrs in presence of hydroxocobalamin by DCFDA-AM probe-based fluorimetrical analysis relative to control; format: cell-based; details: h9c2, 24 h
How it was run: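 H9c2 cells held 24 h with 5 μM drug plus 100 μM hydroxocobalamin, then loaded with 5 μM DCFDA-AM for 30 min at 37 °C. Fluorescence read at 492/517 nm, expressed as nmol ROS/mg protein. Duplicate, n = 3.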

U2OS [15] = test: Induction of intracellular ROS accumulation in human U2OS cells at 5 uM incubated for 24 hrs by DCFDA-AM probe-based fluorimetrical analysis relative to control; format: functional, cell-based; how it was run: as §4
H9c2 [16] = test: Cytotoxicity in rat H9c2 cells at 5 uM incubated for 24 hrs in presence of NAC by LDH release-based spectrofluorimetrical analysis relative to control; format: cell-based; details: h9c2, 24 h
U2OS [17] = test: Increase in intracellular ROS accumulation in human U2OS/DX30 cells at 5 uM incubated for 24 hrs in presence of hydroxocobalamin by DCFDA-AM probe-based fluorimetrical analysis relative to control; format: functional, cell-based
How it was run: (§5)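 Cells grown in DMEM with 10% FBS at 37 °C, 5% CO2, resistant variants selected in 30, 100 or 580 ng/mL doxorubicin; treated 24 h with 5 μM drug plus 100 μM hydroxocobalamin. 1×10^6 cells loaded 30 min at 37 °C with 5 μM DCFDA-AM in PBS; fluorescence at ex 492/em 517 nm, expressed as nmol ROS/mg protein; duplicates, n = 3.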

U2OS [18] = test: Increase in intracellular ROS accumulation in human U2OS/DX580 cells at 5 uM incubated for 24 hrs in presence of hydroxocobalamin by DCFDA-AM probe-based fluorimetrical analysis relative to control; format: functional, cell-based; how it was run: as §5
U2OS [19] = test: Induction of intracellular ROS accumulation in human U2OS/DX100 cells at 5 uM incubated for 24 hrs by DCFDA-AM probe-based fluorimetrical analysis relative to control; format: functional, cell-based; how it was run: as §4
U2OS [20] = test: Induction of intracellular ROS accumulation in human U2OS/DX30 cells at 5 uM incubated for 24 hrs by DCFDA-AM probe-based fluorimetrical analysis relative to control; format: functional, cell-based; how it was run: as §4
U2OS [21] = test: Induction of intracellular ROS accumulation in human U2OS/DX580 cells at 5 uM incubated for 24 hrs by DCFDA-AM probe-based fluorimetrical analysis relative to control; format: functional, cell-based; how it was run: as §4
U2OS [22] = test: Increase in intracellular ROS accumulation in human U2OS cells at 5 uM incubated for 24 hrs in presence of hydroxocobalamin by DCFDA-AM probe-based fluorimetrical analysis relative to control; format: functional, cell-based; how it was run: as §5
U2OS [23] = test: Increase in intracellular ROS accumulation in human U2OS/DX100 cells at 5 uM incubated for 24 hrs in presence of hydroxocobalamin by DCFDA-AM probe-based fluorimetrical analysis relative to control; format: functional, cell-based; how it was run: as §5

DNA topoisomerase 2-alpha (Homo sapiens), sequence (P11388 whole entry): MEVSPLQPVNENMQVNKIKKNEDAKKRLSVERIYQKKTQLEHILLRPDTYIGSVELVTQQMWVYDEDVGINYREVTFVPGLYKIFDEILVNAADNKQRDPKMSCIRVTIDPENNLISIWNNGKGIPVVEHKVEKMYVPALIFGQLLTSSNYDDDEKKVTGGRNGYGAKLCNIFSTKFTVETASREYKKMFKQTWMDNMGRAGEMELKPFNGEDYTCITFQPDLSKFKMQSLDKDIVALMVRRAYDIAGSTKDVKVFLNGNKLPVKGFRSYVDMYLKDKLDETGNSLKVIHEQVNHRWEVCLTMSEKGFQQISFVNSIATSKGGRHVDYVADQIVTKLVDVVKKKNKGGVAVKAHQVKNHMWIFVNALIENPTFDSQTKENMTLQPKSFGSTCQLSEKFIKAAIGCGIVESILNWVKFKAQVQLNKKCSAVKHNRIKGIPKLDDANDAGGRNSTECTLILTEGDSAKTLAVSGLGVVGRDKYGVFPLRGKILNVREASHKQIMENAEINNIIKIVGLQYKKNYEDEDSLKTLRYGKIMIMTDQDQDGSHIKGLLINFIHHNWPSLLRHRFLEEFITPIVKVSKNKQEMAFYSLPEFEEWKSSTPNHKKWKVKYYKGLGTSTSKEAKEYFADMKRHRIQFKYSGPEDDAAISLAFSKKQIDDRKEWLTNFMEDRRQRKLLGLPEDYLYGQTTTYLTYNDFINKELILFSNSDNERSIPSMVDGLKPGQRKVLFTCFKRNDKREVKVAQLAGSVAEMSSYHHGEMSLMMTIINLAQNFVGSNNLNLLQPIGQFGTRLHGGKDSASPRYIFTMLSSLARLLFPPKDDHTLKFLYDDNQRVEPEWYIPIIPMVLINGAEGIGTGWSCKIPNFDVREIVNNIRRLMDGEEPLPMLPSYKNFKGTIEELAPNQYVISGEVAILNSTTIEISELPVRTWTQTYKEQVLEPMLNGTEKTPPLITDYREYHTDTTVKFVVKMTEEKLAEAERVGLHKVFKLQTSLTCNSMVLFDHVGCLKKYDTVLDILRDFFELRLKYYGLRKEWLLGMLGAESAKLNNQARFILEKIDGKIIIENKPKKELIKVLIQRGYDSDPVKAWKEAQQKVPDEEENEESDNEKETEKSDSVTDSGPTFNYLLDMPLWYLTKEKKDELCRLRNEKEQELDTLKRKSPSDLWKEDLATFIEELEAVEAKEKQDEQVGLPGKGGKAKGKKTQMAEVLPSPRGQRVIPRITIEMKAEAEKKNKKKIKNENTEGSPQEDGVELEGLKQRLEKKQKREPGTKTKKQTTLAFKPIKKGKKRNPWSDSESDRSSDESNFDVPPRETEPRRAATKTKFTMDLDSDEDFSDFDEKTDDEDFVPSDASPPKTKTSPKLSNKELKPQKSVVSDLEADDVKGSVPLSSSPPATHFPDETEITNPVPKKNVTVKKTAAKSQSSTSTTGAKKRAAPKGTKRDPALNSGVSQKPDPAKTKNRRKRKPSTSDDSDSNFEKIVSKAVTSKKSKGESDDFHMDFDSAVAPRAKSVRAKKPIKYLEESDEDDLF

## C=CCSSCCC(=O)OCC(=O)[C@]1(O)Cc2c(O)c3c(c(O)c2[C@@H](O[C@H]2C[C@H](N)[C@H](O)[C@H](C)O2)C1)C(=O)c1c(OC)cccc1C3=O.Cl
[1]
  inhibition: inactive
[2]
  Stability: Stable
[3]
  Activity: Not Active
[4]
  half-life at 200 µM: 336 min
[5]
  half-life at 100 µM: 228 min
[6]
  Activity: Not Active
Serum
  Activity: Active
H9c2 [7]
  Drug uptake: Active
H9c2 [8]
  Activity: Toxic
U2OS [9]
  Drug uptake: Active
[10]
  Drug uptake: Active
[11]
  Drug uptake: Active
[12]
  Drug uptake: Active
H9c2 [13]
  Activity: Non-toxic
H9c2 [14]
  Activity: Toxic
U2OS [15]
  Activity: inactive

## COC(=O)c1ccc(C(N)=S)cc1
H9c2 [8]
  Activity: Toxic

## COc1cccc2c1C(=O)c1c(O)c3c(c(O)c1C2=O)C[C@@](O)(C(=O)COC(=O)c1csc(=S)s1)C[C@@H]3O[C@H]1C[C@H](N)[C@H](O)[C@H](C)O1.Cl
[1]
  inhibition: inactive
[2]
  Stability: Unstable
[3]
  Activity: Not Active
[4]
  half-life at 200 µM: 17 min
[5]
  half-life at 100 µM: 17 min
[6]
  Activity: Not Active
Serum
  Activity: Active
H9c2 [7]
  Drug uptake: Active
H9c2 [8]
  Activity: Non-toxic
H9c2 [13]
  Activity: Non-toxic
H9c2 [14]
  Activity: Toxic
H9c2 [16]
  Activity: Non-toxic
U2OS [15]
  Activity: inactive

## COc1cccc2c1C(=O)c1c(O)c3c(c(O)c1C2=O)C[C@@](O)(C(=O)COC(=O)COc1ccc(-c2cc(=S)ss2)cc1)C[C@@H]3O[C@H]1C[C@H](N)[C@H](O)[C@H](C)O1.Cl
[1]
  inhibition: inactive
[2]
  Stability: Unstable
[3]
  Activity: Not Active
[4]
  half-life at 200 µM: 16 min
[5]
  half-life at 100 µM: 3 min
[6]
  Activity: Not Active
Serum
  Activity: Active
H9c2 [7]
  Drug uptake: Active
H9c2 [8]
  Activity: Non-toxic
H9c2 [13]
  Activity: Non-toxic
H9c2 [14]
  Activity: Toxic
H9c2 [16]
  Activity: Non-toxic
U2OS [15]
  Activity: inactive

## C=CCSCC(NC(C)=O)C(=O)OCC(=O)[C@]1(O)Cc2c(O)c3c(c(O)c2[C@@H](O[C@H]2C[C@H](N)[C@H](O)[C@H](C)O2)C1)C(=O)c1c(OC)cccc1C3=O.Cl (some centres not stated)
[1]
  inhibition: inactive
[2]
  Stability: Unstable
[3]
  Activity: Not Active
[4]
  half-life at 200 µM: < 1 min
[5]
  half-life at 100 µM: 11 min
[6]
  Activity: Not Active
Serum
  Activity: inactive
H9c2 [7]
  Drug uptake: Active
H9c2 [8]
  Activity: Non-toxic
H9c2 [13]
  Activity: Non-toxic
H9c2 [14]
  Activity: Toxic
H9c2 [16]
  Activity: Non-toxic
U2OS [15]
  Activity: inactive

## C=CCSSCCC(=O)OCC
H9c2 [8]
  Activity: Toxic

## COc1cccc2c1C(=O)c1c(O)c3c(c(O)c1C2=O)C[C@@](O)(C(=O)COC(=O)c1ccc(-c2cssc2=S)cc1)C[C@@H]3O[C@H]1C[C@H](N)[C@H](O)[C@H](C)O1.Cl
U2OS [17]
  Activity: Active
U2OS [18]
  Activity: Active
[1]
  inhibition: inactive
[2]
  Stability: Stable
[3]
  Activity: Active
[4]
  half-life at 200 µM: 1290 min
[5]
  half-life at 100 µM: 276 min
[6]
  Activity: Active
Serum
  Activity: Active
H9c2 [7]
  Drug uptake: Active
H9c2 [8]
  Activity: Non-toxic
U2OS [9]
  Drug uptake: Active
[10]
  Drug uptake: Active
[11]
  Drug uptake: Active
[12]
  Drug uptake: Active
H9c2 [13]
  Activity: Non-toxic
H9c2 [14]
  Activity: Toxic
H9c2 [16]
  Activity: Non-toxic
U2OS [15]
  Activity: inactive
U2OS [19]
  Activity: inactive
U2OS [20]
  Activity: inactive
U2OS [21]
  Activity: inactive
U2OS [22]
  Activity: Active
U2OS [23]
  Activity: Active

## COc1cccc2c1C(=O)c1c(O)c3c(c(O)c1C2=O)C[C@@](O)(C(=O)COC(=O)c1ccc(C(N)=S)cc1)C[C@@H]3O[C@H]1C[C@H](N)[C@H](O)[C@H](C)O1.Cl
[1]
  inhibition: inactive
[2]
  Stability: Stable
[3]
  Activity: Not Active
[4]
  half-life at 200 µM: 204 min
[5]
  half-life at 100 µM: 38 min
[6]
  Activity: Not Active
Serum
  Activity: Active
H9c2 [7]
  Drug uptake: Active
H9c2 [8]
  Activity: Toxic
U2OS [9]
  Drug uptake: Active
[10]
  Drug uptake: Active
[11]
  Drug uptake: Active
[12]
  Drug uptake: Active
H9c2 [13]
  Activity: Non-toxic
H9c2 [14]
  Activity: Toxic
U2OS [15]
  Activity: inactive
